{"data": "Results collected from several papers", "effect on": "cell growth or viability", "note": "Compare with care: the assays were run in different laboratories."}
{"Compound": "C=CCNC(=S)NNC(=O)COc1ccc2c(C)c(CC)c(=O)oc2c1C", "cell line": "PC-3", "test": "MTT", "conditions": "1000 µg/mL", "quantity": "viability", "result": "2.65%"}
{"Compound": "Cc1cccc(/C=C/C(=O)Nc2cc(-c3ccnc(N4CCOCC4)c3)ccn2)c1", "cell line": "A549", "test": "MTT", "conditions": "5 µM", "quantity": "inhibition", "result": "74.9%"}
{"Compound": "O=C(O)c1ccc2c(c1)nc(Nc1cccc(Cl)c1)c1ccncc12", "cell line": "NCI-H522", "test": "crystal violet", "conditions": "48 h", "quantity": "IC50", "result": "3.1 µM"}
{"Compound": "Cc1nc(Nc2ccc3c(c2)/C(=C/c2ccccc2)C(=O)N3C)c2ccccc2n1", "cell line": "A549", "test": "MTT", "quantity": "IC50", "result": "27.8 µM"}
{"Compound": "O=C(C=Cc1ccccc1)Nc1cc(-c2ccnc(N3CCC(O)CC3)c2)ccn1", "cell line": "A549", "test": "MTT", "conditions": "5 µM", "quantity": "inhibition", "result": "73.1%"}
{"Compound": "Cc1ccc(-c2cc(-c3ccc(Cl)cc3)c3c(=O)n(C)c(=O)n(C)c3n2)cc1", "cell line": "PC-3", "test": "MTT", "conditions": "48 h", "quantity": "IC50", "result": "11.7 µM"}
{"Compound": "O=C(C=Cc1cccc(F)c1)Nc1cc(-c2ccnc(N3CCC(O)CC3)c2)ccn1", "cell line": "A549", "test": "MTT", "conditions": "5 µM", "quantity": "inhibition", "result": "65%"}
{"Compound": "Cc1c(Cc2ccccc2)c(=O)oc2c(C)c(OCC(=O)NN=Cc3ccccc3)ccc12", "cell line": "PC-3", "test": "MTT", "conditions": "125 µg/mL", "quantity": "viability", "result": "21.2%"}
{"Compound": "CCC[C@H]1NC(=O)[C@H](Cc2cc(Cl)ccc2-c2cnn(C)c2)N(C)C(=O)[C@H](CC(C)C)NC(=O)[C@@H](N(C)C(=O)[C@H](CCCCN2CCOCC2)NC(=O)[C@@H](c2cccnc2)C2CCCCC2)CCCCNC1=O", "cell line": "NCI-H1048", "test": "MTT", "conditions": "5 days", "quantity": "GI50", "result": "3 µM"}
{"Compound": "CCOc1ccc2c(C)c(CC)c(=O)oc2c1C", "cell line": "PC-3", "test": "MTT", "conditions": "125 µg/mL", "quantity": "viability", "result": "51%"}
{"Compound": "Cc1cc(NC(=O)C=Cc2ccccc2)cc(-c2ccnc(N3CCC(O)CC3)c2)c1", "cell line": "A549", "test": "MTT", "conditions": "5 µM", "quantity": "inhibition", "result": "37.6%"}
{"Compound": "COc1cccc2c1C(=O)c1c(O)c3c(c(O)c1C2=O)C[C@@](O)(C(=O)CO)C[C@@H]3O[C@H]1C[C@H](N)[C@H](O)[C@H](C)O1", "cell line": "HUVEC", "test": "MTT", "conditions": "24 h", "quantity": "IC50", "result": "6.5 µM"}
{"Compound": "O=C(/C=C/c1ccc(F)cc1)Nc1cc(-c2ccnc(N3CCC(O)CC3)c2)ccn1", "cell line": "A549", "test": "MTT", "conditions": "5 µM", "quantity": "inhibition", "result": "62.2%"}
{"Compound": "COc1ccc(-c2cc(-c3ccc(OC)cc3)c3c(=O)n(C)c(=O)n(C)c3n2)cc1", "cell line": "PC-3", "test": "MTT", "conditions": "48 h", "quantity": "IC50", "result": "26.2 µM"}
{"Compound": "CCc1c(C)c2ccc(OCC(=O)NNC(=S)Nc3ccccc3)c(C)c2oc1=O", "cell line": "PC-3", "test": "MTT", "conditions": "31.25 µg/mL", "quantity": "viability", "result": "48.3%"}
{"Compound": "COc1cccc2c1C(=O)c1c(O)c3c(c(O)c1C2=O)C[C@@](O)(C(=O)CO)C[C@@H]3O[C@H]1C[C@H](N)[C@H](O)[C@H](C)O1", "cell line": "A549", "test": "MTT", "conditions": "100 µg/mL, 48 h, serum-free", "quantity": "viability", "result": "12.4%"}
{"Compound": "COc1cc2ncnc(Nc3ccc4c(c3)/C(=C/c3ccccc3)C(=O)N4C)c2cc1OC", "cell line": "A549", "test": "MTT", "quantity": "IC50", "result": "14.4 µM"}
{"Compound": "CCc1c(C)c2ccc(OCC=Cc3ccccc3)c(C)c2oc1=O", "cell line": "PC-3", "test": "MTT", "conditions": "250 µg/mL", "quantity": "viability", "result": "18.1%"}
{"Compound": "C=CC(=O)NC1CCN(c2ncc3ncnc(Nc4ccc(Oc5ccc6c(c5)ncn6C)c(C)c4)c3n2)CC1", "cell line": "NCI-H2170", "quantity": "IC50", "result": "0.0581 µM"}
{"Compound": "Cc1cc(NC(=O)C=Cc2ccccc2)cc(-c2ccnc(N3CCOCC3)c2)c1", "cell line": "A549", "test": "MTT", "conditions": "5 µM", "quantity": "inhibition", "result": "17.7%"}
{"Compound": "COc1cc2ncnc(N(C)c3ccc4c(c3)/C(=C/c3ccccc3)C(=O)N4C)c2cc1OC (mixture of isomers)", "cell line": "A549", "test": "MTT", "quantity": "IC50", "result": "3.24 µM"}
{"Compound": "Cc1cccc(/C=C/C(=O)Nc2cccc(-c3ccnc(N4CCOCC4)c3)c2)c1", "cell line": "A549", "test": "MTT", "conditions": "5 µM", "quantity": "inhibition", "result": "29.4%"}
{"Compound": "CC(=NNC(=O)COc1ccc2c(C)c(Cc3ccccc3)c(=O)oc2c1C)c1ccc(Br)cc1", "cell line": "PC-3", "test": "MTT", "conditions": "31.25 µg/mL", "quantity": "viability", "result": "14%"}
{"Compound": "O=C(C=Cc1ccccc1)Nc1cccc(-c2ccnc(N3CCOCC3)c2)c1", "cell line": "A549", "test": "MTT", "conditions": "5 µM", "quantity": "inhibition", "result": "49.3%"}
{"Compound": "C=CCOc1ccc2c(C)c(CC)c(=O)oc2c1C", "cell line": "PC-3", "test": "MTT", "conditions": "31.25 µg/mL", "quantity": "viability", "result": "99.7%"}
{"Compound": "COc1ccc(-c2cc(-c3ccc(C)cc3)nc3[nH]c(=O)[nH]c(=O)c23)cc1OC", "cell line": "PC-3", "test": "MTT", "conditions": "48 h", "quantity": "IC50", "result": "39.1 µM"}
{"Compound": "Cc1nc(Nc2ccc3c(c2)C(C)(C)C(=O)N3C)c2ccccc2n1", "cell line": "A549", "test": "MTT", "quantity": "IC50", "result": "2.09 µM"}
{"Compound": "Cc1c(Cc2ccccc2)c(=O)oc2c(C)c(OCC(=O)NN=Cc3ccco3)ccc12", "cell line": "PC-3", "test": "MTT", "conditions": "500 µg/mL", "quantity": "viability", "result": "8.21%"}
